In ChEMBL document CHEMBL4428062, “Human Toll-like Receptor (TLR) 8-Specific Agonistic Activity in Substituted Pyrimidine-2,4-diamines” (J Med Chem, 2016) one finds Activity and EC50 data, which are given here for 26 compounds.

Usually EC50 stands for the midpoint of the concentration-response curve.

Calls of active or inactive are those of the source. The rule behind the calls is not given here.

What all share (type): cell-based
Experiment [1] deals with T1, Toll-like receptor 8 (Homo sapiens) (UniProt Q9NR97).
T1 sequence (whole entry): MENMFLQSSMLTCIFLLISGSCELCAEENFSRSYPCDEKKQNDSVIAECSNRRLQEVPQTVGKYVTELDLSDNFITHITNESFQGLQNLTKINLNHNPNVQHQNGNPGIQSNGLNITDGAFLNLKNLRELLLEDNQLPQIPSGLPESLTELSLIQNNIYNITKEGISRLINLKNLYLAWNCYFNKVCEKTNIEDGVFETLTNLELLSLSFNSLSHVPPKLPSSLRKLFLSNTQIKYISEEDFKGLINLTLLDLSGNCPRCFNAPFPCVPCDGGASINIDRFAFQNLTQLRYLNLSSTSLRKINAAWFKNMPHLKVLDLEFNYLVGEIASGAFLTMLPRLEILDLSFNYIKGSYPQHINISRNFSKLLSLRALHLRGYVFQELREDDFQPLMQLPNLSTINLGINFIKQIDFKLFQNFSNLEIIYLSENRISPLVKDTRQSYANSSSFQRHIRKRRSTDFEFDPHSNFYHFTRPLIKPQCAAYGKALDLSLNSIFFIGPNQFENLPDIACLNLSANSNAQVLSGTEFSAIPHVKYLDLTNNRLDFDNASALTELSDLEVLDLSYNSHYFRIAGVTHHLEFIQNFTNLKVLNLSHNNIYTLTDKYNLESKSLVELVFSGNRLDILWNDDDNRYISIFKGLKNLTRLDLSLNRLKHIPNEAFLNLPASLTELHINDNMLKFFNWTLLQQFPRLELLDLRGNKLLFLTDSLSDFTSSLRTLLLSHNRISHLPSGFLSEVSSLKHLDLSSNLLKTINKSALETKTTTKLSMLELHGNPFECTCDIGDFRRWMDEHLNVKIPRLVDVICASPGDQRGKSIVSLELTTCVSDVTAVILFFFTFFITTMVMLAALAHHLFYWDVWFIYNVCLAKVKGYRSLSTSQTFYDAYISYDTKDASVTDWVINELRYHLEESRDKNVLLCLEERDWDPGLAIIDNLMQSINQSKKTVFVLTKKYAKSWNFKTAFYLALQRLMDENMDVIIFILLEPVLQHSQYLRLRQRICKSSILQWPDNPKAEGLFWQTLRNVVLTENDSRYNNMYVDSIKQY
Briefly: Agonist activity at human TLR8 expressed in HEK293 cells assessed as induction of NF-kappaB activity at 100 uM by secreted alkaline phosphatase reporter gene assay. An outline of the steps: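 TLR8 reporter HEK293 cells carrying an NF-κB/AP-1-inducible secreted alkaline phosphatase were exposed to stimuli, with 100 µM as the top concentration tested. sAP released into the supernatant was read at 620 nm with a chromogenic substrate. Samples were run in quadruplicate.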
A general note: A reporter such as luciferase makes a cellular process visible.

In a further experiment the target is T2, Toll-like receptor 8 (Homo sapiens, UniProt Q9NR97).
T2 sequence (Q9NR97 whole entry): T1 sequence (whole entry)
Briefly: Agonist activity at human TLR8 expressed in HEK293 cells assessed as induction of NF-kappaB activity by secreted alkaline phosphatase reporter gene assay. The procedure, abridged: (§1)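 HEK293 reporter lines stably co-transfected with the respective human TLR and an NF-κB/AP-1-driven secreted alkaline phosphatase gene, kept in selection medium. About 10^5 cells/ml were incubated with graded concentrations of stimuli. Supernatant sAP was read spectrophotometrically at 620 nm using a chromogenic substrate in detection medium. EC50 was taken as the arithmetic mean of quadruplicate samples.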

Experiment [2] has as its target Toll-like receptor 2 (Homo sapiens) (UniProt O60603). Kind of experiment: Agonist activity at human TLR2 expressed in HEK293 cells assessed as induction of NF-kappaB activity by secreted alkaline phosphatase reporter gene assay. The procedure, abridged:
as §1

The target of experiment [3] is Toll-like receptor 4 (Homo sapiens) (UniProt O00206). Kind of experiment: Agonist activity at human TLR4 expressed in HEK293 cells assessed as induction of NF-kappaB activity by secreted alkaline phosphatase reporter gene assay. The procedure, abridged:
as §1

In experiment [4] the target is T3, Toll-like receptor 9 (Homo sapiens) (UniProt Q9NR96).
T3 sequence (whole entry): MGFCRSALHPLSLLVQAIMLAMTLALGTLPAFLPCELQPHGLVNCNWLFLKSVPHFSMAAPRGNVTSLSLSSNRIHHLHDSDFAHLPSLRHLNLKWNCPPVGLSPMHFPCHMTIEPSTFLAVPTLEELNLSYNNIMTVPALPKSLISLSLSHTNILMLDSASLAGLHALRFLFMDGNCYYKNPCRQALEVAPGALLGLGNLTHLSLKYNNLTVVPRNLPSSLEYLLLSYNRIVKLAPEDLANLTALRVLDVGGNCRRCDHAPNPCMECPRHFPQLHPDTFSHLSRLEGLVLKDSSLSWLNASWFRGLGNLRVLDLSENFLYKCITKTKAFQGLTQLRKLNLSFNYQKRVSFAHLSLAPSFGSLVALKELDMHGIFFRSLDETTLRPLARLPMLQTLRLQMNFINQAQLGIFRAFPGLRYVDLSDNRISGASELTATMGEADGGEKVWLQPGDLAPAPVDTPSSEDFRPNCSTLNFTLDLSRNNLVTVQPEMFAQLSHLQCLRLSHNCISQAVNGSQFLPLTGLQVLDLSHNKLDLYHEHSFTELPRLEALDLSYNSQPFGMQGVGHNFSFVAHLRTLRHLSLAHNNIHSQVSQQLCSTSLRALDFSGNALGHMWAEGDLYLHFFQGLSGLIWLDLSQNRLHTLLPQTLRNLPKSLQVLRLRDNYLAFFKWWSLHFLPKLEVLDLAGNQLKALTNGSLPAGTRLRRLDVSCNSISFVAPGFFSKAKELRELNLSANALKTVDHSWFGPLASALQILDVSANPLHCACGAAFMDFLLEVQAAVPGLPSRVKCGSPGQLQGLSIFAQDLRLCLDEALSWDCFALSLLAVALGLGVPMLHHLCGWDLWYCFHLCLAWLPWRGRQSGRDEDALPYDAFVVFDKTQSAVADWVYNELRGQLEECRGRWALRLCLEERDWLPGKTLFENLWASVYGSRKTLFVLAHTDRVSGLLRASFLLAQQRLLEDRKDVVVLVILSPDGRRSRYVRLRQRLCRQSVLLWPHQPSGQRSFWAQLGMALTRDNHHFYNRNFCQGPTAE
Kind of experiment: Agonist activity at human TLR9 expressed in HEK293 cells assessed as induction of NF-kappaB activity by secreted alkaline phosphatase reporter gene assay. An outline of the steps:
as §1

Experiment [5] addresses Toll-like receptor 5 (Homo sapiens) (UniProt O60602). Briefly: Agonist activity at human TLR5 expressed in HEK293 cells assessed as induction of NF-kappaB activity by secreted alkaline phosphatase reporter gene assay. The procedure, abridged:
as §1

The target of experiment [6] is Toll-like receptor 3 (Homo sapiens) (UniProt O15455). Briefly: Agonist activity at human TLR3 expressed in HEK293 cells assessed as induction of NF-kappaB activity by secreted alkaline phosphatase reporter gene assay. The procedure, abridged:
as §1

The target of experiment [7] is T4, Toll-like receptor 7 (Homo sapiens) (UniProt Q9NYK1).
T4 sequence (whole entry): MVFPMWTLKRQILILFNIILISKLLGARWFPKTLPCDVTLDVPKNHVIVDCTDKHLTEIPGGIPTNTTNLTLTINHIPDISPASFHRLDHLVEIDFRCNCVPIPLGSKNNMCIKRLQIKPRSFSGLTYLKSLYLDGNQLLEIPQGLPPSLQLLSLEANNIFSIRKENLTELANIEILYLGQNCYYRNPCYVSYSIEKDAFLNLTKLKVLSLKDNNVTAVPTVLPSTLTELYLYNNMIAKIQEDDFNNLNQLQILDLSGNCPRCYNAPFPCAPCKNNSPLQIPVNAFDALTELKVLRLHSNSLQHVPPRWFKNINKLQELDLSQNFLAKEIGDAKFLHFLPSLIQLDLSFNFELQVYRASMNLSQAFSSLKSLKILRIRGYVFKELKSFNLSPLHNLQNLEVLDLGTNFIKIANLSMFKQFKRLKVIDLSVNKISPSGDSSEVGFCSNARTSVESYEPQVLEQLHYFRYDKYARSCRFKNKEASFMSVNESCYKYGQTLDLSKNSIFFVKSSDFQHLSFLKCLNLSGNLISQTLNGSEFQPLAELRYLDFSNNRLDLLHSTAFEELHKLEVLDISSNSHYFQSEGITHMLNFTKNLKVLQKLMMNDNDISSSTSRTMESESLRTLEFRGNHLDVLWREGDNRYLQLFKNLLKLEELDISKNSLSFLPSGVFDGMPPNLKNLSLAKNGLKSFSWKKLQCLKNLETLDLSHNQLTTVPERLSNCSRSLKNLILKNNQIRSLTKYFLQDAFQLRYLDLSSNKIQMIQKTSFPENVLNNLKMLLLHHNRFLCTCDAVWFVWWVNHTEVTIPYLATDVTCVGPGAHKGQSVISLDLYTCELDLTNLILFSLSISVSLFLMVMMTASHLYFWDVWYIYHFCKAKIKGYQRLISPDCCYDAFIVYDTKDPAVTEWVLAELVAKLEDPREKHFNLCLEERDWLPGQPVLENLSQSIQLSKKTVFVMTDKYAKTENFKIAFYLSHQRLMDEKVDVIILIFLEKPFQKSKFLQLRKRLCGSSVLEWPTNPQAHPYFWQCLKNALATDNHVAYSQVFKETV
Briefly: Agonist activity at human TLR7 expressed in HEK293 cells assessed as induction of NF-kappaB activity by secreted alkaline phosphatase reporter gene assay. The procedure, abridged:
as §1

Sequence of Toll-like receptor 3 (Homo sapiens) (O15455 whole entry): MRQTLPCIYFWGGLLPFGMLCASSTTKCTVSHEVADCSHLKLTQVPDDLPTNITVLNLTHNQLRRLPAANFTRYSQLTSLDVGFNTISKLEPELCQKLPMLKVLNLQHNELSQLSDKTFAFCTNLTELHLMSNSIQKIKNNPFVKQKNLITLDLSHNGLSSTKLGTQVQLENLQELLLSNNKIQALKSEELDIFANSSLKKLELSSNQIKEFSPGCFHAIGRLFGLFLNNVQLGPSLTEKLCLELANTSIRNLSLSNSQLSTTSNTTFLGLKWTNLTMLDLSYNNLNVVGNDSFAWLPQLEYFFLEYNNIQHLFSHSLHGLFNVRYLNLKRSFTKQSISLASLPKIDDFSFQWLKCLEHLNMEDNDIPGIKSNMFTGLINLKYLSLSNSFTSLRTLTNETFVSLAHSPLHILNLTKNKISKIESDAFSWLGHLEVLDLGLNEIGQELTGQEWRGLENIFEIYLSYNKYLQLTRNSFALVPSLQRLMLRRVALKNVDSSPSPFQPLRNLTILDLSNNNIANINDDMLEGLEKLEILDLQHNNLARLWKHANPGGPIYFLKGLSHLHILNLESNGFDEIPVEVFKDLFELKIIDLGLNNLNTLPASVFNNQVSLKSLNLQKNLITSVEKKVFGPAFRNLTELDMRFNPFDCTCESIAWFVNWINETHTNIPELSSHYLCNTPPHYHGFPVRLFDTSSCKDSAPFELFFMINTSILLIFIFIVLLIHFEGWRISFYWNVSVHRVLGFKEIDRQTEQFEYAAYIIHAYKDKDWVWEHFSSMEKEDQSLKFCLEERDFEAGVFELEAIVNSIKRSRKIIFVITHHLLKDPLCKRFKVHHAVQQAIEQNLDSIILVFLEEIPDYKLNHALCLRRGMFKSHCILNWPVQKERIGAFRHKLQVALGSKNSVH
Sequence of Toll-like receptor 4 (Homo sapiens) (O00206 whole entry): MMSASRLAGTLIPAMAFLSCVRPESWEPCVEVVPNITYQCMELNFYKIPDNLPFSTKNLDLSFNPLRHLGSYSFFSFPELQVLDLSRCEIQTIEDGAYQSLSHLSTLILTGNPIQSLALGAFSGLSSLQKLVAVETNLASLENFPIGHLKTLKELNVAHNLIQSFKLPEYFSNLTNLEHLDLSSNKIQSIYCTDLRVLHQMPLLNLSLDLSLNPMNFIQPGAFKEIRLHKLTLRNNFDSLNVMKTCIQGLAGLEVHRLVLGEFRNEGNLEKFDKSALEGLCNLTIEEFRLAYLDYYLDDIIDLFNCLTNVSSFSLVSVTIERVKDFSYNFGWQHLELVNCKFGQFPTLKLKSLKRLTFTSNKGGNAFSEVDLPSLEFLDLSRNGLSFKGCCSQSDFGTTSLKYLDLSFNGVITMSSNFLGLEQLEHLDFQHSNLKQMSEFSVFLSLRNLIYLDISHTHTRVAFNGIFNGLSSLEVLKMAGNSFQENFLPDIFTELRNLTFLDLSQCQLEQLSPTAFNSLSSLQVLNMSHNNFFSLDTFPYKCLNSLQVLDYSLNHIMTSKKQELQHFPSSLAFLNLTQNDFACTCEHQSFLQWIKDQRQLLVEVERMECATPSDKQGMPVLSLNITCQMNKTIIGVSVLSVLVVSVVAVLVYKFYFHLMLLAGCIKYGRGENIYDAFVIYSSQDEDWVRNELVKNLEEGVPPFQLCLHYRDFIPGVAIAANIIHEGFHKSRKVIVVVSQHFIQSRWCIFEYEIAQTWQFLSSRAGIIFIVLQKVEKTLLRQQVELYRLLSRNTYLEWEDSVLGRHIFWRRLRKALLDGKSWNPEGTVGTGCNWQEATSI
Sequence of Toll-like receptor 2 (Homo sapiens) (O60603 whole entry): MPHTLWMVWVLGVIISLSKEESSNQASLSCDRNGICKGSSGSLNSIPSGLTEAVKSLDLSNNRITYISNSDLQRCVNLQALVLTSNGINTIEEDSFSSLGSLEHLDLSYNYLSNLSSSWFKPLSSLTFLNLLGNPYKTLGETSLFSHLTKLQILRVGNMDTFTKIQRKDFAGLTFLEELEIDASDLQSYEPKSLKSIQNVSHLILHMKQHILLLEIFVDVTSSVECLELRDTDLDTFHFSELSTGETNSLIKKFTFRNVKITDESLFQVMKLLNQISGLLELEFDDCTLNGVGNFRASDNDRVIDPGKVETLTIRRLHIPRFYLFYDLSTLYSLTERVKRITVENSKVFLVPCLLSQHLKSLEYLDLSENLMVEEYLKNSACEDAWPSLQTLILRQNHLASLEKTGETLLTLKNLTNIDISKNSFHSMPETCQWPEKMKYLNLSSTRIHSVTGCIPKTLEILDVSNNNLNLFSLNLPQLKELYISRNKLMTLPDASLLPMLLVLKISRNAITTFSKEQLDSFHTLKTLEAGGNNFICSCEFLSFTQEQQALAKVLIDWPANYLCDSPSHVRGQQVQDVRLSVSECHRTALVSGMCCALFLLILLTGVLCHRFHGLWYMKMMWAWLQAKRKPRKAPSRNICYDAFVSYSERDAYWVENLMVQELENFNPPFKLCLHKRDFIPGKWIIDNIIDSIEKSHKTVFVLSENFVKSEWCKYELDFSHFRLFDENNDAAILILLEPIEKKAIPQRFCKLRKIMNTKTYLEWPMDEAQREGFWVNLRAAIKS
Sequence of Toll-like receptor 5 (Homo sapiens) (O60602 whole entry): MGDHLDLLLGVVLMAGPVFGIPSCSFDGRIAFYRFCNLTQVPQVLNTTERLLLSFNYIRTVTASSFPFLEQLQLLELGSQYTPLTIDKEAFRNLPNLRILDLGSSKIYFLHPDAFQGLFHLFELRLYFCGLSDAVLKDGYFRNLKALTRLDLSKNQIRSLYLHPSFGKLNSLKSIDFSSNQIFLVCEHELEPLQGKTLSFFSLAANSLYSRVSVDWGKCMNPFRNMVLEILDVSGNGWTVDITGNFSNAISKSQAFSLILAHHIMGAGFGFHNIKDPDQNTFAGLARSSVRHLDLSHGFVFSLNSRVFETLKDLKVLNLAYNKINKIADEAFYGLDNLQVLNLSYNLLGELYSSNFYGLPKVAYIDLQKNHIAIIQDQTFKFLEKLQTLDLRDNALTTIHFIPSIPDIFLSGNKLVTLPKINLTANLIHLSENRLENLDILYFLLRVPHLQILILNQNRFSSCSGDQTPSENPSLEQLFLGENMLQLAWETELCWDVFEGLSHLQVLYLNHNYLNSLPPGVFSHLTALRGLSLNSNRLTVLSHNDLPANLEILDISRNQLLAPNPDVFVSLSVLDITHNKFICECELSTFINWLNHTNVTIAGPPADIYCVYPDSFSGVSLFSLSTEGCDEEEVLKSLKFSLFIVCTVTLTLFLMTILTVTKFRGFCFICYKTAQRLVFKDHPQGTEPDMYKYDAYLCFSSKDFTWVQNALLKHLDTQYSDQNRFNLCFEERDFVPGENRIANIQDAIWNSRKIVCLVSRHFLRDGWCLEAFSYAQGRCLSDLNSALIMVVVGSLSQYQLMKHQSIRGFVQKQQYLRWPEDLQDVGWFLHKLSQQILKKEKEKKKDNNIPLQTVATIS

Turning to `CCCCNc1nc(N)nc(Cl)c1I`, in experiment [1], the outcome was inactive.

Turning to `CCCCCCNc1nc(N)nc(C)c1I`, in experiment [1], the outcome was inactive.

Turning to `CCCCOc1nc(N)nc(C)c1I`, the result in experiment [1] was inactive.

For `CCCCNc1nc(N)nc(OC)c1I`, the outcome in experiment [1] was inactive.

Regarding `CCCCCNc1nc(N)nc(C)c1I`, the EC50 on Toll-like receptor 8 is 3.7 µM.

As to `CCCCN(Cc1ccccc1)c1nc(N)nc(C)c1I`, in experiment [1], the outcome was inactive.

`CCCCNc1nc(N)nc(C)c1Cc1ccccc1`: the EC50 on Toll-like receptor 8 amounted to 1.2 µM.

Take `CCCNc1nc(N)nc(C)c1I`: in experiment [1], the result was inactive.

With `CCCCNc1nc(N)nc(C)c1Br`, the EC50 at Toll-like receptor 8 turned out to be 8.5 µM.

For the compound `CCCCCc1cc(C)nc(N)n1`, in experiment [1], the outcome was inactive.

Regarding `CCCC#Cc1cc(C)nc(N)n1`, the outcome in experiment [1] was inactive.

For `CCCCNc1nc(N)nc(-c2ccccc2)c1I`, the outcome in experiment [1] was inactive.

As for `CCCCNc1nc(N)nc(C)c1CCCCCN`, the EC50 on Toll-like receptor 8 is 0.3 µM.

Turning to `CCCCCc1nc(N)nc(C)c1I`, the result in experiment [1] was inactive.

On to `CCCCNc1nc(N)nc(N)c1I`, for which, in experiment [1], the outcome was inactive.

In the case of `CCCCN(C)c1nc(N)nc(C)c1I`, the result in experiment [1] was inactive.

`CCCCNc1cc(OC)nc(N)n1`: in experiment [1], the result was inactive.

Consider `CCCCNc1nc(N)nc(-c2ccccc2)c1CCCN`, for which, in experiment [1], the outcome was inactive.

In the case of `CCCCSc1nc(N)nc(C)c1I`, the outcome in experiment [1] was inactive.

`CCCCNc1nc(N)nc(C)c1CCCN`: the result in experiment [2], in experiment [3], in experiment [4], in experiment [5], in experiment [6] and in experiment [7] was inactive.

In the case of `CCCCNc1nc(N)nc(C)c1Cl`, the EC50 at Toll-like receptor 8 came to 20 µM.

For the compound `CCCCNc1nc(N)nc(C)c1F`, at Toll-like receptor 8, the EC50 is 34 µM.

For the compound `CCCCNc1cc(C)nc(N)n1`, the outcome in experiment [2], in experiment [3], in experiment [4], in experiment [5], in experiment [6] and in experiment [7] was inactive.

For `CCCCNc1cc(Cl)nc(N)n1`, the outcome in experiment [1] was inactive.

Take `CCCCNc1cc(N)nc(N)n1`: the outcome in experiment [1] was inactive.

On to `CCCCNc1nc(N)ncc1I`, for which the result in experiment [1] was inactive.
